High-throughput results deposited in PubChem by Broad Institute.
Ecoli rRNA inh – inhibitors of bacterial rRNA selective over humanized ribosomes. E. coli WT GFP vs humanized-ribosome RFP mutants, fluorescence, 24 h; hits give low values; DMSO median 0, no signal -100. GFP signal change (wild-type ribosome), % (test concentration not listed). 350,000 tested, 1.6% active. AID 720706;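 active means significant combined selectivity score with lowered wild-type GFP, culture density cut under 30%, mutant RFP and density less affected; inactive means any of these conditions unmet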
PGC1a acetyl inh – PGC1a acetylation modulation, inhibitor mode; inhibition, % at 15.6 µM; U2OS PGC1a acetylation, AlphaScreen anti-acetyl-lysine; with virally co-expressed GCN5 acetyltransferase; 350,000 tested, 0.17% active; AID 651687;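 active means every replicate shows inhibition of at least 40%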;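 further: 0% = neutral control wells and 100% = positive control wells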
PglD inh – inhibitors of Campylobacter jejuni PglD acetyltransferase. 360,000 tested, 0.098% active. AID 602405. inhibition, % at 12.5 µM. purified PglD enzyme, DTNB colorimetric CoA detection; in the data active means inhibition above about 16%, passing the limit was not always enough
Vif inh – HIV Vif inhibition | HEK293T cells, Vif self-association by quenched fluorescence, imaging, 24 h | inhibition, % at 7.49 µM | 340,000 tested, 0.35% active | AID 602346; in the data active means inhibition above about 50%, passing the limit was not always enough
Cneo AK release – causes C. neoformans cell lysis. adenylate kinase release luminescence, 4 h; normalised: neutral wells 0, clomiphene wells 100. lysis activity, % at 15 µM. 360,000 tested, 0.2% active;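 active means mean lysis activity across replicates of at least 80%, whatever share of replicates individually reach that level; inactive means mean lysis activity below 80%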
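Assay system: C. neoformans cells. Amount: yeast cell density of 5 × 10^6 cells/mL. Technique: AK luminescence. Buffer or medium: YPD. Times: static 4 h at 37 °C with compound, 1 h detection. Dosing: single-point compound dose. Read-out: lysis from increased AK signal.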
FGF22 binding – binders of recombinant human FGF22 by thermal shift | Q9HCT0 | SYPRO orange fluorescence; percent of sucrose octasulfate shift, DMSO zero | activity (Tm shift, normalised), % at 9.99 µM | 340,000 tested, 1.5% active;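 active means mean Tm shift, scaled 0 neutral to 100 positive control, at about 1.3% or above, every replicate too, limit read from the data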
Target sequence (Q9HCT0 whole entry, looked up): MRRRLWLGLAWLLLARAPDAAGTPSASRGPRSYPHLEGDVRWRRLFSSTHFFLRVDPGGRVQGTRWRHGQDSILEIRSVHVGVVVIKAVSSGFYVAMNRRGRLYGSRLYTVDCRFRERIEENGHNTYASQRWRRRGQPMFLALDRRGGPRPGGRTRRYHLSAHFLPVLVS
An asterisk follows results filed as active; u = inconclusive; x = no result given. The list is not random: actives were taken first. Their share in the collection is about 2.9%.

SMILES	Ecoli rRNA inh	PGC1a acetyl inh	PglD inh	Vif inh	Cneo AK release	FGF22 binding
O=C(NC(=S)Nc1ccccc1N1CCOCC1)c1ccccc1F	-34.0*	-0.8	4.9	-22.2	2.5	0.1
Cc1nc(Sc2nnnn2C)c2c3c(sc2n1)CCC3	x	-16.2	-0.2	96.8*	1.0	x
COc1ccc(CNC(=O)/C=C/[C@H]2O[C@@H](n3cnc4c(NC(=O)c5ccccc5)ncnc43)[C@H](O)[C@@H]2O)cc1	2.1	8.8	1.1	u	-1.9	-0.2
COc1ccc(-c2cc3cc(C(=O)O)ccn3c2C(=O)c2ccccc2)cc1	-44.0	1.8	-9.4	-9.9	4.0	-0.2
CC(C)(CO)NS(=O)(=O)c1ccc2c(c1)C(=NO)c1cc(S(=O)(=O)NC(C)(C)CO)ccc1-2	-15.3	x	x	1.3	x	42.9*
COc1ccc2c3c([nH]c2c1)[C@@H](CO)N(C(=O)NC(C)C)CC31CN(C(=O)C2CCCCC2)C1	-3.1	7.2	x	x	x	-0.1
O=C(Nc1ccc(Cl)c(Cl)c1)N[C@H]1CC[C@H](CCn2cc(C3CCCC3)nn2)O[C@H]1CO	-60.4	11.2	x	x	x	1.0
O=C(C[C@H]1CC[C@H]2[C@@H](COC[C@@H](O)CN2C(=O)c2cnccn2)O1)NCc1ccc(F)cc1	6.6	3.1	-1.3	x	-0.4	-0.1
CC1=C(c2ccccc2)[N+](=O)C2(CCCCC2)N1[O-]	10.9	x	5.6	-2.1	-0.7	43.0*
CCCOC(c1ccccc1)(c1ccccc1)C(Oc1nc(C)cc(C)n1)C(=O)O (stereo not drawn)	-19.2*	6.0	-1.5	13.5	-2.0	-0.1
COC(=O)C1=C(C)N(Cc2ccccc2)C(=NCc2ccccc2)N[C@H]1c1ccccc1	-56.6	-1.6	-1.5	-6.1	21.2	0.0
O=C(O)c1ccc(NC(=O)c2cn(-c3ccccc3)nc2-c2ccc(Br)cc2)cc1	-42.2	-5.6	x	-3.9	x	1.6*
CCOC(=O)N1CCN(C(=O)C2CCN(C(=O)c3ccccc3C)CC2)CC1	9.2	-25.3	8.4	6.1	-2.8	1.4*
Cn1nc(-c2ccccc2)cc1NC(=O)Nc1ccc(F)cc1	-39.6*	1.8	x	19.4	x	0.1
CN(CC(=O)O)S(=O)(=O)c1cc(Cl)ccc1Cl	7.0	5.2	-2.2	-0.8	-2.1	0.3
COc1ccc2c3c(n(C)c2c1)[C@H](CO)N(C(=O)c1ccncc1)CC31CN(S(C)(=O)=O)C1	0.5	-2.0	x	x	x	x
COC(=O)C[C@H]1C[C@H]2c3cc(NC(=O)Nc4ccc(F)cc4)ccc3O[C@H]2[C@H](CO)O1	1.0	5.7	3.1	x	-0.8	0.1
C(=N\Nc1nc2ccccc2[nH]1)/c1ccc2ncccc2c1	0.2	48.9*	-10.2	32.6	4.8	0.1
NC(=O)c1sc2nc(-c3ccccc3)ccc2c1N	1.2	6.0	-5.9	61.3*	-0.9	-0.1
C[C@@H]1CCCCO[C@H](CN(C)C(=O)CCC(F)(F)F)[C@H](C)CN([C@@H](C)CO)C(=O)c2cc(NC(=O)NC3CCCCC3)ccc2O1	-2.7	-6.0	0.9	x	2.9	-0.4
COc1cc(-c2cc(=O)c3c(O)c(OC)c(OC)cc3o2)cc(OC)c1O	x	-1.6	-10.8	89.0*	-5.3	-0.3
O=C(C[C@@H]1CC[C@@H]2[C@H](COC[C@H](O)CN2Cc2cccc(C(F)(F)F)c2)O1)NCc1ccncc1	1.2	-1.5	1.4	x	5.3	-0.1
CCNC(=O)C[C@H]1CC[C@H]2[C@@H](COC[C@H](O)CN2C(=O)c2cc(Cl)cc(Cl)c2)O1	3.2	3.9	2.6	x	-1.9	-0.4
CC1CCCN(Cc2c(C(=O)N3CCc4ccccc4C3)nc3ccc(Cl)cn23)C1 (stereo not drawn)	-25.4*	-0.8	x	-10.6	-1.4	-0.2
CCOC(=O)c1sc2nc(-c3ccccc3)ccc2c1N	x	x	x	18.8	x	x
SMILES	Ecoli rRNA inh	PGC1a acetyl inh	PglD inh	Vif inh	Cneo AK release	FGF22 binding
CC(C)CC#Cc1cnc2c(c1)C(=O)N([C@@H](C)CO)C[C@H](C)[C@@H](CN(C)C(=O)Nc1ccccc1F)O2	0.6	3.7	-4.9	x	-4.2	0.1
Cc1nn(-c2ccccc2)c(C)c1/C=N/NC(=O)c1cc(-c2ccc(Br)s2)[nH]n1	x	x	-1.0	-19.4	1.7	x
COc1cc2c3c(c1OC)C1(C=CC(=NNC(N)=O)C=C1)CC3N(C(C)=O)CC2 (stereo not drawn)	0.4	x	x	-4.0	x	43.4*
O=C(NC1CCCCCC1)c1c2c(nc3ccccc13)CCN(Cc1ccccc1)C2	x	x	x	-3.3	x	x
Cc1ccc(S(=O)(=O)N2CCN(C(=O)c3cc(S(=O)(=O)N4CCOCC4)c(Cl)cc3Cl)CC2)cc1	2.9	5.5	-1.0	-4.4	-1.5	0.0
C(=N\Nc1nc2ccccc2[nH]1)/c1cccc2nccnc12	-31.4*	7.8	1.8	x	-2.9	0.0
COc1ccc(S(=O)(=O)Nc2ccc3c(c2)C(=O)N([C@H](C)CO)C[C@@H](C)[C@@H](CN(C)C(=O)Nc2ccccc2)O3)cc1	0.4	-10.6	3.1	x	82.8*	-0.5
COc1cc(OC)c(OC)cc1/C=N/Nc1nc2ccccc2[nH]1	-39.0*	x	x	-1.4	x	0.2
O=C1CCCCC1Sc1nnc(-c2ccc3c(c2)OCO3)o1 (stereo not drawn)	-17.2	4.0	x	11.0	x	43.3*
Cc1ccc(S(=O)(=O)N[C@@H]2C=C[C@H](CC(=O)N3CCc4ccccc4C3)O[C@@H]2CO)cc1	-5.9	3.6	-1.8	x	-2.7	0.8
NC(=O)NC(c1ccccc1)c1cccc2ccccc12 (stereo not drawn)	-33.4*	4.4	-1.2	x	-1.7	0.0
CC(C)NC(=O)Nc1ccc2c(c1)CC(=O)N([C@H](C)CO)C[C@@H](C)[C@@H](CN(C)Cc1ccccc1)O2	2.0	-1.1	-1.3	x	-1.8	0.4
COC(=O)c1cc(NC(=O)/C=C/c2ccccc2)ccc1O	-36.1	x	x	x	x	43.1*
COc1ccccc1-c1ccc([C@H]2[C@H](C#N)N(C(=O)C3CC3)[C@H]2CO)cc1	-0.5	-4.9	4.1	x	81.0*	-0.3
Cc1ccc(NS(=O)(=O)c2cc(NC(=O)c3ccc4c(c3)NC(=O)CS4)ccc2Cl)c(C)c1	-19.8	x	x	1.6	x	43.1*
C[C@H](CO)N1C[C@H](C)[C@@H](CN(C)Cc2ccc(C(=O)O)cc2)Oc2ccc(NC(=O)CCN3CCOCC3)cc2C1=O	2.5	6.7	12.0	x	0.0	0.3
O=C(O)CC/C(=C\c1ccc(N2CCCC2)c([N+](=O)[O-])c1)c1nc2ccccc2s1	-39.8*	x	x	-5.7	x	0.0
Nc1cccc(-c2cn3cccnc3n2)c1	-0.5	0.5	7.4	1.6	8.3	42.9*
CO[C@@H]1CN(C)C(=O)c2cc(NC(=O)NC3CCCCC3)ccc2OC[C@@H](C)N(C(C)=O)C[C@@H]1C	1.5	7.9	0.4	x	-8.1	-0.1
